Experimental data: ChEMBL document CHEMBL1156961, “Inhibition of Escherichia coli glycosyltransferase MurG and Mycobacterium tuberculosis Gal transferase by uridine-linked transition state mimics” (Bioorg Med Chem, 2010)
The source made the active and inactive calls. No cut-off for these calls is given here.

Legend:
[1] = target: T1, Galactofuranosyltransferase GlfT2 (Mycobacterium tuberculosis) (UniProt O53585); assay: Inhibition of Mycobacterium tuberculosis GlfT2 assessed as incorporation of [14C]Gal at 1 mM by scintillation counting
T1 sequence (whole entry): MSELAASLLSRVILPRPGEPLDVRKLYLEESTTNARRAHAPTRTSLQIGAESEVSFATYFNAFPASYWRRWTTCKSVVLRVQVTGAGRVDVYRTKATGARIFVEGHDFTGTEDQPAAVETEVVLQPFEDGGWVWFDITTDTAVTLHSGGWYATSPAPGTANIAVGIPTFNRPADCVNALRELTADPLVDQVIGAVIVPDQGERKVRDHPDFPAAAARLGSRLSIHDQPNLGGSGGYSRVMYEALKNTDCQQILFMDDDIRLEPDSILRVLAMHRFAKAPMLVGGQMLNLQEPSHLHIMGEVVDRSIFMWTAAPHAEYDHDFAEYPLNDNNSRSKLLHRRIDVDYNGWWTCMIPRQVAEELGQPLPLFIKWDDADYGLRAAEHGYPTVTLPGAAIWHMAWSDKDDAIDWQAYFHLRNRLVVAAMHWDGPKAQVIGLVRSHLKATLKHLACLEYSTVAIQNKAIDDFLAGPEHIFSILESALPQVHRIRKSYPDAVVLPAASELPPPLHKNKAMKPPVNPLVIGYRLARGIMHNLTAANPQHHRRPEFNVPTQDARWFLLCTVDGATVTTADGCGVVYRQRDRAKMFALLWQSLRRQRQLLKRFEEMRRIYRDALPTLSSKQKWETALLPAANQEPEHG

[2] = test system: Escherichia coli; assay: Inhibition of Escherichia coli recombinant C terminal His-tagged MurG expressed in Escherichia coli C43 assessed as inhibition of […] labelled lipid intermediate 2 formation at 1 mM over 15 mins by scintillation counting
[3] = Inhibition of Escherichia coli recombinant C terminal His-tagged MurG expressed in Escherichia coli C43 assessed as inhibition of [3H]UDPGlc labelled lipid intermediate 2 formation over 15 mins by scintillation counting
[4] = test system: Escherichia coli; assay: Antibacterial activity against Escherichia coli BL21 at 100 ug/ml after 24 hrs; assay type: functional, organism-based
Summary of the method: (§1)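 LB broth culture grown overnight at 37 °C from a single colony, diluted to 2% in fresh LB and mixed 1:1 with sterile aqueous compound (200 μg/ml or 1 mg/ml solution) or water. Incubated at 37 °C, growth followed by OD595 at 3, 6 and 24 h.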

[5] = test system: Pseudomonas putida; assay: Antibacterial activity against Pseudomonas putida ATCC 33015 at 100 ug/ml after 24 hrs; assay type: functional, organism-based; summary of the method: as §1
[6] = test system: Bacillus subtilis; assay: Antibacterial activity against Bacillus subtilis W23 at 100 ug/ml after 24 hrs; assay type: functional, organism-based; summary of the method: as §1

COc1ccccc1[C@H]1N[C@@](C)(COC(=O)CC(=O)OC[C@H]2O[C@@H](n3ccc(=O)[nH]c3=O)[C@H](O)[C@@H]2O)[C@H]2C(=O)N(c3ccccc3)C(=O)[C@@H]12
inhibition [1]: 0%

COC(=O)[C@@H]1[C@@H]2C(=O)N(CC(=O)NC[C@H]3O[C@@H](n4ccc(=O)[nH]c4=O)[C@H](O)[C@@H]3O)C(=O)[C@@H]2N[C@@H]1c1cccc(OC)c1OC
inhibition [2]: 0%

COc1ccccc1[C@H]1N[C@@](C)(C(=O)N2CCC[C@H]2C(=O)NC[C@H]2O[C@@H](n3ccc(=O)[nH]c3=O)[C@H](O)[C@@H]2O)[C@H]2C(=O)NC(=O)[C@@H]12
IC50 [3]: > 5 mM

COC(=O)[C@H]1[C@@H](c2ccccc2OC)N[C@@](C)(C(=O)N2CCC[C@H]2C(=O)NC[C@H]2O[C@@H](n3ccc(=O)[nH]c3=O)[C@H](O)[C@@H]2O)[C@@H]1C(=O)OC (mixture of isomers)
inhibition [1]: 0%

C[C@@]1(C(=O)NCC(=O)NC[C@H]2O[C@@H](n3ccc(=O)[nH]c3=O)[C@H](O)[C@@H]2O)N[C@H]([C@H](O)CO)[C@@H]2C(=O)N(c3ccccc3)C(=O)[C@@H]21
inhibition [1]: 0%

COc1cccc([C@H]2N[C@@](C)(C(=O)NCC(=O)NC[C@H]3O[C@@H](n4ccc(=O)[nH]c4=O)[C@H](O)[C@@H]3O)[C@H]3C(=O)N(c4ccccc4)C(=O)[C@@H]23)c1OC
inhibition [1]: 0%

COc1ccccc1[C@H]1N[C@@](C)(COC(=O)CCC(=O)OC[C@H]2O[C@@H](n3ccc(=O)[nH]c3=O)[C@H](O)[C@@H]2O)[C@H]2C(=O)N(c3ccccc3)C(=O)[C@@H]12 (mixture of isomers)
inhibition [1]: 0%

COC(=O)[C@H]1[C@@H](c2ccccc2OC)N[C@@](C)(C(=O)NCC(=O)NC[C@H]2O[C@@H](n3ccc(=O)[nH]c3=O)[C@H](O)[C@@H]2O)[C@@H]1C(=O)OC (mixture of isomers)
IC50 [3]: > 5 mM | inhibition [1]: 0%

COC(=O)[C@@H]1[C@@H]2C(=O)N(CC(=O)NC[C@H]3O[C@@H](n4ccc(=O)[nH]c4=O)[C@H](O)[C@@H]3O)C(=O)[C@@H]2N[C@@H]1c1ccc(OC)c(OC)c1
IC50 [3]: 4 mM | inhibition [1]: 0%

COC(=O)[C@@H]1[C@@H]2C(=O)N(CC(=O)NC[C@H]3O[C@@H](n4ccc(=O)[nH]c4=O)[C@H](O)[C@@H]3O)C(=O)[C@@H]2N[C@@H]1c1ccccc1OC
inhibition [2]: 0% | inhibition [1]: 0%

COC(=O)[C@@H]1[C@H]2C(=O)N(CC(=O)NC[C@H]3O[C@@H](n4ccc(=O)[nH]c4=O)[C@H](O)[C@@H]3O)C(=O)[C@@H]2N[C@@H]1c1ccccc1OC
inhibition [2]: 22% | inhibition [1]: 0%

COc1ccccc1[C@H]1N[C@@](C)(C(=O)NCC(=O)NC[C@H]2O[C@@H](n3ccc(=O)[nH]c3=O)[C@H](O)[C@@H]2O)[C@H]2C(=O)N(c3ccccc3)C(=O)[C@@H]12 (mixture of isomers)
Activity [4]: inactive | Activity [5]: inactive | Activity [6]: inactive | inhibition [1]: 0%

COC(=O)[C@H]1[C@@H](c2ccccc2OC)N[C@@](C)(C(=O)N2CCC[C@H]2C(=O)NC[C@H]2O[C@@H](n3ccc(=O)[nH]c3=O)[C@H](O)[C@@H]2O)[C@H]1C(=O)OC
inhibition [1]: 0%

COC(=O)[C@@H]1[C@@H]2C(=O)N(CC(=O)NC[C@H]3O[C@@H](n4ccc(=O)[nH]c4=O)[C@H](O)[C@@H]3O)C(=O)[C@@H]2N[C@@H]1c1ccccc1
inhibition [2]: 0% | inhibition [1]: 80%
